Assay results from ChEMBL document CHEMBL5029154, “Design, Synthesis, and Biological Evaluation of Organic Nitrite (NO2-) Donors as Potential Anticerebral Ischemia Agents” (J Med Chem, 2021).
In brackets after ≈: the same amount, converted by molar mass. Activity calls are given as the source filed them. No cut-off for these calls is given here.

Tests used:
[1] = Drug metabolism assessed as nitric oxide release in presence of bovine plasma at 200 uM measured after 1 hr by Griess reagent based assay; type: ADME, cell-free, Bos taurus; conditions: cattle
[2] = Stability of the compound in pH 6 phosphate buffer assessed as half life at 200 uM measured after 24 hrs by HPLC analysis; type: physicochemical; conditions: phosphate buffer pH 6, pH 6
[3] = GSH reactivity assessed as reaction rate measured at 8 equiv of GSH upto 24 hrs by HPLC analysis; type: ADME
[4] = Solubility of compound in water; type: physicochemical
[5] = Drug metabolism in Sprague-Dawley rat assessed as peak nitrite release in plasma at 10 mg/kg, iv measured upto 120 mins by ion chromatography; type: ADME, organism-based; conditions: in vivo, 2 h
In short: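 Male SD rats (N = 3/group) received a single iv dose. Plasma was sampled at 2, 5, 15, 30, 60, 90 and 120 min. Nitrite was quantified by ion chromatography. Values are mean ± SD.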

Cortical neurone [6] = test: Neuroprotective activity against in OGD/R-induced rat cortical neuron cytotoxicity assessed as decrease in cell viability pretreated at 1.8 uM for 24 hrs followed by subjected to OGD for 2 hrs measured after 24 hrs under normoxic condition i n presence of ML385 by MTT assay; type: functional, tissue-based
In short: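 Cortical neurons were isolated from SD rat cortex by enzymatic digestion, plated on poly-lysine in 10% FBS DMEM, and pretreated 24 h at 1.8 μM in basal medium with 2% B27. OGD was run in glucose/FBS-free DMEM under 1% O₂, followed by 24 h reoxygenation in 10% FBS DMEM. Viability was read by MTT; apoptosis was also assessed. Three independent experiments.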

Cortical neurone [7] = test: Induction of HO-1 mRNA transcript level in OGD/R-induced rat primary cortical neuron pretreated at 1.8 uM for 24 hrs followed by subjected to OGD for 2 hrs measured after 24 hrs under normoxic condition by RT-qPCR analysis; type: functional, tissue-based
In short: (§1)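 Primary rat cortical neurons were pretreated with 1.8 μM compound for 24 h, given 2 h OGD, then 24 h normoxic culture. Nrf2, HO-1 and NQO1 mRNA were measured by RT-qPCR. Cytoplasmic and nuclear protein (30 μg/lane) were blotted for Nrf2, with lamin A and β-actin as references, and quantified by densitometry as the nuclear:cytoplasmic ratio. Three independent experiments, mean ± SD.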

Cortical neurone [8] = test: Induction of NQO1 mRNA transcript level in OGD/R-induced rat primary cortical neuron pretreated at 1.8 uM for 24 hrs followed by subjected to OGD for 2 hrs measured after 24 hrs under normoxic condition by RT-qPCR analysis; type: functional, tissue-based; in short: as §1
Rattus norvegicus [9] = test: Neuroprotective activity against middle cerebral artery occlusion-induced ischemia-reperfusion injury Sprague-Dawley rat model assessed as decrease in neurologic deficit scores at 95 to 9500 microg/kg, iv pretreated for 2 hrs followed by reperfusion measured after 24 hrs; type: functional, organism-based; conditions: dose 95-9500 µg/kg
In short: (§2)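 Male SD rats (N = 8/group) were dosed iv at 95, 950 or 9500 μg/kg 2 h before 2 h MCAO (nylon suture, chloral hydrate anesthesia), then reperfused. Where used, PTIO 1 mg/kg iv was given 30 min before compound. At 24 h, blinded assessment covered Longa deficit score, TTC-stained 2 mm sections (infarct area/whole area), and edema by wet/dry weight.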

Rattus norvegicus [10] = test: Neuroprotective activity against middle cerebral artery occlusion-induced ischemia-reperfusion injury Sprague-Dawley rat model assessed as decrease in neurologic deficit scores at 950 microg/kg, iv pretreated for 2 hrs followed by reperfusion measured after 24 hrs in presence of PTIO; type: functional, organism-based; conditions: dose 950.0 µg/kg; in short: as §2
[11] = Toxicity in Sprague-Dawley rat assessed as effect on blood pressure at 950 microg/kg, iv measured upto 24 hrs; type: organism-based; conditions: in vivo, 0.95 mg/kg, dose 950 µg/kg
In short: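 Male Sprague-Dawley rats (12 weeks, 200−220 g, SPF housing, free chow and water) received a single iv tail-vein injection of test compound or vehicle control, n = 3 per group, followed by blood pressure measurement.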

Rattus norvegicus [12] = test: Neuroprotective activity against middle cerebral artery occlusion-induced ischemia-reperfusion injury Sprague-Dawley rat model assessed as decrease in brain infarct volume at 95 to 9500 microg/kg, iv treated immediately reperfusion measured after 24 hrs; type: functional, organism-based; conditions: dose 95-9500 µg/kg
In short: (§3)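 Male SD rats (12 weeks, 200–220 g; N = 8/group) underwent MCAO under […] (350 mg/kg) using a nylon intraluminal suture for 2 h, then reperfusion. Compound (95, 950 or 9500 μg/kg) was given iv immediately after reperfusion; where used, PTIO 1 mg/kg iv was given 30 min before. At 24 h, blinded scoring covered Longa neurological deficit, TTC infarct area/whole area, and edema from wet/dry brain weight (105 °C, 24 h).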

Rattus norvegicus [13] = test: Neuroprotective activity against middle cerebral artery occlusion-induced ischemia-reperfusion injury Sprague-Dawley rat model assessed as decrease in cerebral edema degree at 95 to 9500 microg/kg, iv treated immediately reperfusion measured after 24 hrs; type: functional, organism-based; conditions: dose 95-9500 µg/kg; in short: as §3
Rattus norvegicus [14] = test: Neuroprotective activity against middle cerebral artery occlusion-induced ischemia-reperfusion injury Sprague-Dawley rat model assessed as decrease in brain infarct volume at 95 to 9500 microg/kg, iv treated immediately reperfusion in presence of PTIO measured after 24 hrs; type: functional, organism-based; conditions: dose 95-9500 µg/kg; in short: as §3
Rattus norvegicus [15] = test: Neuroprotective activity against middle cerebral artery occlusion-induced ischemia-reperfusion injury Sprague-Dawley rat model assessed as increase in HO-1 expression in cerebral ischemic penumbra at 950 microg/kg, iv treated immediately reperfusion measured after 24 hrs; type: functional, organism-based; conditions: dose 950.0 µg/kg
In short: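 MCAO rat brain paraffin sections (3 μm) were blocked with 10% goat serum and stained by IHC for NQO-1 and HO-1 (1:200) and phospho-Nrf2 (1:100), with DAB detection and rabbit IgG as negative control. Average optical density of positive cells was scored blinded over five fields per sample.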

HUVEC = test: Angiogenesis activity in HUVEC cells assessed as increase in tube formation at 1.8 uM measured after 8 hrs in presence of NS2028 by inverted microscopy; type: functional, cell-based; conditions: Homo sapiens
In short: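 Early-passage HUVECs (passages 2–6), grown in DMEM with 10% FBS, glutamine, pyruvate and antibiotics, were seeded at 8 × 10⁴ cells/well on Matrigel. They were exposed to vehicle or compound for 8 h at 37 °C, 5% CO₂. Tubes were counted under an inverted microscope.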

Rattus norvegicus [16] = test: Angiogenic activity in middle cerebral artery occlusion-induced ischemia-reperfusion injury Sprague-Dawley rat model assessed as tube formation in cerebral ischemic penumbra at 95 to 9500 microg/kg, iv treated immediately reperfusion measured after 7 days by immunofluoresence assay; type: functional, organism-based; conditions: dose 95-9500 µg/kg, time 7.0 day
In short: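 After MCAO/reperfusion, SD rats (N = 5/group) were dosed iv immediately after reperfusion and then daily for 7 days, with or without PTIO. Paraffin brain sections (3 μm) were immunostained for CD31, Ki67 and Aurora B with DAPI. Vascular density was CD31⁺/DAPI⁺; proliferating endothelium was CD31⁺Ki67⁺/CD31⁺.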

Rattus norvegicus [17] = test: (§4) Neuroprotective activity against middle cerebral artery occlusion-induced ischemia-reperfusion injury Sprague-Dawley rat model assessed as increase in Ki67+ cells in cerebral ischemic penumbra at 95 to 950 microg/kg, iv treated immediately reperfusion measured after 24 hrs by immunofluoresence assay; type: functional, organism-based; conditions: dose 95-950 µg/kg
Rattus norvegicus [18] = test: as §4, with “AuroraB +” for “Ki67+”; type: functional, organism-based; conditions: dose 95-950 µg/kg
Rattus norvegicus [19] = test: as §4, with “CD31 expression” for “Ki67+ cells”, “hrs in presence of PTIO” for “hrs”; type: functional, organism-based; conditions: dose 95-950 µg/kg

Drug metabolism [1]: Metabolite_Detected
half-life at 200 µM [2]: 1.1 h
Activity [3]: 0.0363 h⁻¹
solubility [4]: 33.2 µg/mL (≈ 124 µM)
Drug metabolism [5]: Metabolite_Detected
SMILES: O=C(/C(=C/c1ccccc1)C[N+](=O)[O-])c1ccccc1
Activity (Cortical neurone [6]): Active
Activity (Cortical neurone [7]): Active
Activity (Cortical neurone [8]): Active
Activity (Rattus norvegicus [9]): Active
Activity (Rattus norvegicus [10]): inactive
Activity [11]: Non-Toxic
Activity (Rattus norvegicus [12]): Active
Activity (Rattus norvegicus [13]): Active
Activity (Rattus norvegicus [14]): inactive
Activity (Rattus norvegicus [15]): Active
Activity (HUVEC): inactive
Activity (Rattus norvegicus [16]): Active
Activity (Rattus norvegicus [17]): Active
Activity (Rattus norvegicus [18]): Active
Activity (Rattus norvegicus [19]): inactive
